Results from ChEMBL document CHEMBL1124937 (J Med Chem, 1990).

Columns and labels:
[1] = target: Beta-2 adrenergic receptor (Mus musculus, UniProt P18762); test: Ki value was determined by accumulation of c-AMP in S-49 mouse lymphoma cells (Beta2).; format: cell-based
How it was run: (§1)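 Antagonist Ki from in vitro inhibition of cyclic AMP accumulation, with cAMP quantified by radioimmunoassay. Cells were prepared as in the group's earlier work. Ki was calculated with the Cheng–Prusoff equation. The four single stereoisomers of each derivative, the stereoisomeric mixture and the parent drug were tested. Relative potency is given versus the parent drug.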

[2] = species: Rattus norvegicus; test: Relative potency(RP) was determined for the biological activity determined in rat fat cells (Beta1); format: functional
How it was run: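 Rat fat cells (β1), prepared as previously described, were assayed in vitro for antagonist inhibition of cAMP accumulation, with cAMP measured by radioimmunoassay. Ki values were calculated with the Cheng–Prusoff equation. Potency is expressed relative to the progenitor drug, which was tested alongside the individual stereoisomers and the stereoisomeric mixture.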

[3] = species: Rattus norvegicus; test: Biological activity in vitro, Ki value was determined by accumulation of c-AMP in rat fat cells (Beta1).; format: functional, cell-based; how it was run: as §1

Sequence of Beta-2 adrenergic receptor (P18762 whole entry): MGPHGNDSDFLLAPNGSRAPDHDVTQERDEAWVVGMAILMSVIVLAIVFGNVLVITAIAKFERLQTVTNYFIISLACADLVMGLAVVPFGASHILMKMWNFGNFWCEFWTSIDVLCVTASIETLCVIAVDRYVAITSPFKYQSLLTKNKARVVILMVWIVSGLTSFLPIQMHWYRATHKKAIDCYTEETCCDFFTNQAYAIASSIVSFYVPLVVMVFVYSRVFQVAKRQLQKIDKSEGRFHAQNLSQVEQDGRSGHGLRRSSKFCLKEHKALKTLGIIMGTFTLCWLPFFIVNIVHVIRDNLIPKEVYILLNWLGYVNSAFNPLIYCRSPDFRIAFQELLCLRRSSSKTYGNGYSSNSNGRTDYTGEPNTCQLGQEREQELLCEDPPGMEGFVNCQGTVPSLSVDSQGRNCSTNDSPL

Row | SMILES | Ki [1] [µM] | Relative potency [2] | Ki [3] [µM]
1 | Cc1ccc(NC(=O)CCCCC(C)NCC(O)COc2cccc3ccccc23)cc1 (stereo unspecified) | 43.3 |  | 
2 | CC(=O)Nc1ccc(OC[C@@H](O)CN[C@H](C)CCCCC(=O)Nc2ccc(C)cc2)cc1 | 0.81 | 2.71 | 0.26
3 | CC(=O)Nc1ccc(OC[C@@H](O)CN[C@H](C)CCCCC(=O)Nc2ccc(C(F)(F)F)cc2)cc1 | 0.146 | 22.6 | 0.031
4 | CC(=O)Nc1ccc(OC[C@H](O)CN[C@H](C)CCCCC(=O)Nc2ccc(C(F)(F)F)cc2)cc1 | 2.17 | 2.92 | 0.24
5 | CC(=O)Nc1ccc(OC[C@H](O)CN[C@@H](C)CCCCC(=O)Nc2ccc(C)cc2)cc1 | 9.24 | 0.267 | 2.62
6 | CC(=O)Nc1ccc(OCC(O)CNC(C)CCCCC(=O)Nc2ccc(C(F)(F)F)cc2)cc1 (stereo unspecified) | 0.39 | 7.8 | 0.13
7 | C[C@H](CCCCC(=O)Nc1ccc(C(F)(F)F)cc1)NC[C@H](O)COc1cccc2ccccc12 | 45.9 |  | 
8 | Cc1ccc(NC(=O)CCCC[C@@H](C)NC[C@H](O)COc2cccc3ccccc23)cc1 | 9.07 |  | 
9 | CC(=O)Nc1ccc(OCC(O)CNC(C)CCCCC(=O)Nc2ccc(C)cc2)cc1 (stereo unspecified) | 1.18 | 2.71 | 0.26
10 | CC(CCCCC(=O)Nc1ccc(C(F)(F)F)cc1)NCC(O)COc1cccc2ccccc12 (stereo unspecified) | 78 |  | 
11 | CC(=O)Nc1ccc(OC[C@@H](O)CN[C@@H](C)CCCCC(=O)Nc2ccc(C(F)(F)F)cc2)cc1 | 2.85 | 2 | 0.35
12 | C[C@H](CCCCC(=O)Nc1ccc(C(F)(F)F)cc1)NC[C@@H](O)COc1cccc2ccccc12 | 130 |  | 
13 | CC(=O)Nc1ccc(OC[C@@H](O)CN[C@@H](C)CCCCC(=O)Nc2ccc(C)cc2)cc1 | 15.6 | 0.442 | 1.58
14 | Cc1ccc(NC(=O)CCCC[C@H](C)NC[C@H](O)COc2cccc3ccccc23)cc1 | 41 |  | 
15 | Cc1ccc(NC(=O)CCCC[C@@H](C)NC[C@@H](O)COc2cccc3ccccc23)cc1 | 195 |  | 
16 | C[C@@H](CCCCC(=O)Nc1ccc(C(F)(F)F)cc1)NC[C@H](O)COc1cccc2ccccc12 | 39 |  | 
17 | CC(=O)Nc1ccc(OC[C@H](O)CN[C@H](C)CCCCC(=O)Nc2ccc(C)cc2)cc1 | 53.6 | 0.351 | 1.99
18 | CC(=O)Nc1ccc(OC[C@H](O)CN[C@@H](C)CCCCC(=O)Nc2ccc(C(F)(F)F)cc2)cc1 (mixture of isomers) | 62 | 0.104 | 6.7
19 | Cc1ccc(NC(=O)CCCC[C@H](C)NC[C@@H](O)COc2cccc3ccccc23)cc1 (racemic) | 195 |  | 
20 | C[C@@H](CCCCC(=O)Nc1ccc(C(F)(F)F)cc1)NC[C@@H](O)COc1cccc2ccccc12 (racemic) | 179 |  | 
21 | CC(=O)Nc1ccc(OCC(O)CNC(C)C)cc1 (stereo unspecified) [PRACTOLOL] |  |  | 0.7
